In ChEMBL document CHEMBL2413075, “Structure activity relationship study of benzo[d]thiazol-2(3H)one based σ receptor ligands” (Bioorg Med Chem Lett, 2013):

Assays:
[1] = organism: Rattus norvegicus; assay: Selectivity ratio of Ki for sigma 2 receptor in rat liver membranes to Ki for sigma 1 receptor in rat liver membranes; assay type: cell membranes; conditions: Membrane
[2] = target: Sigma non-opioid intracellular receptor 1 (Rattus norvegicus, UniProt Q9R0C9); assay: Displacement of [3H](+)-pentazocine from sigma 1 receptor in rat liver membranes; assay type: cell membranes, Membrane
How it was run: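 Rat liver membranes in a 96-well high-throughput format. Sigma-1 sites labeled with 5 nM [3H](+)-pentazocine. Nonspecific binding defined with 10 μM haloperidol. Ki values derived from displacement.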

[3] = Displacement of [3H]DTG from sigma 2 receptor in rat liver membranes; assay type: cell membranes, Membrane
How it was run: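 Rat liver membranes in a 96-well high-throughput format. Sigma-2 sites labeled with 5 nM [3H]DTG, with 300 nM (+)-pentazocine present to mask sigma-1. Nonspecific binding defined with 10 μM haloperidol. Ki values derived from displacement.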

[4] = organism: Cavia porcellus; assay: Selectivity ratio of Ki for sigma 2 receptor in guinea pig brain membranes to Ki for sigma 1 receptor in guinea pig brain membranes; assay type: cell membranes
[5] = Binding affinity to sigma 2 receptor in guinea pig brain membranes; assay type: cell membranes, Cavia porcellus, Membrane

Sequence of Sigma non-opioid intracellular receptor 1 (Q9R0C9 whole entry): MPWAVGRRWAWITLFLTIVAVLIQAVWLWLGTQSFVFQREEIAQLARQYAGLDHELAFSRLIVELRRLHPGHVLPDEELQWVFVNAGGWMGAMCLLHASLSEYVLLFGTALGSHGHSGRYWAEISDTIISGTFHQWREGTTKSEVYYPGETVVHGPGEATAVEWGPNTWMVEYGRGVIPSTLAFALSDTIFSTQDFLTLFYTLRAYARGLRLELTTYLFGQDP

## O=c1sc2cc(CCCF)ccc2n1CCN1CCCCCC1
[1]
  Ratio Ki: 486

## CCC(=O)c1ccc2c(c1)sc(=O)n2CCN1CCCC1
[1]
  Ratio Ki: 41
[2]
  Ki: 116 nM
[3]
  Ki: 4790 nM

## CCCC(=O)c1ccc2c(c1)sc(=O)n2CCCCCN1CCCCCC1
[1]
  Ratio Ki: 0.4
[2]
  Ki: 16.3 nM
[3]
  Ki: 5.7 nM

## CCC(=O)c1ccc2c(c1)sc(=O)n2CCCCN1CCCCCC1
[1]
  Ratio Ki: 3
[2]
  Ki: 10.3 nM
[3]
  Ki: 30.3 nM

## O=c1sc2ccccc2n1CCN1CCCCCCC1
[1]
  Ratio Ki: 74
[2]
  Ki: 9.7 nM
[3]
  Ki: 716 nM

## CCCC(=O)c1ccc2c(c1)sc(=O)n2CCCN1CCCCCC1
[1]
  Ratio Ki: 39
[2]
  Ki: 2.6 nM
[3]
  Ki: 104 nM

## O=c1sc2ccccc2n1CCN1CCCC1
[1]
  Ratio Ki: 14
[2]
  Ki: 578 nM
[3]
  Ki: 8260 nM

## CCCc1ccc2c(c1)sc(=O)n2CCCCCCN1CCCCCC1
[1]
  Ratio Ki: 0.4
[2]
  Ki: 6.3 nM
[3]
  Ki: 2.3 nM

## CCCc1ccc2c(c1)sc(=O)n2CCCCN1CCCCCC1
[1]
  Ratio Ki: 0.7
[2]
  Ki: 6.1 nM
[3]
  Ki: 4.3 nM

## CCCC(=O)c1ccc2c(c1)sc(=O)n2CCCCCCN1CCCCCC1
[1]
  Ratio Ki: 0.2
[2]
  Ki: 10.8 nM
[3]
  Ki: 2.3 nM

## CCC(=O)c1ccc2c(c1)sc(=O)n2CCCCCCN1CCCCCC1
[1]
  Ratio Ki: 0.1
[2]
  Ki: 10.4 nM
[3]
  Ki: 1.1 nM

## O=c1sc2ccccc2n1CCCCCCN1CCCCCC1
[1]
  Ratio Ki: 0.3
[2]
  Ki: 7.5 nM
[3]
  Ki: 2.4 nM

## CCC(=O)c1ccc2c(c1)sc(=O)n2CCCN1CCCCCC1
[1]
  Ratio Ki: 83
[2]
  Ki: 3.7 nM
[3]
  Ki: 305 nM

## O=c1sc2ccccc2n1CCCCCN1CCCCCC1
[1]
  Ratio Ki: 0.4
[2]
  Ki: 7 nM
[3]
  Ki: 2.5 nM

## CCCc1ccc2c(c1)sc(=O)n2CCN1CCCCCC1
[1]
  Ratio Ki: 169
[2]
  Ki: 1.6 nM
[3]
  Ki: 270 nM
[4]
  Ratio Ki: > 1000
[5]
  Ki: > 1000 nM

## CCC(=O)c1ccc2c(c1)sc(=O)n2CCN1CCCCCC1
[1]
  Ratio Ki: 484
[2]
  Ki: 4.5 nM
[3]
  Ki: 2180 nM

## CCCc1ccc2c(c1)sc(=O)n2CCCN1CCCCCC1
[1]
  Ratio Ki: 13
[2]
  Ki: 1.4 nM
[3]
  Ki: 17.2 nM

## CCCCc1ccc2c(c1)sc(=O)n2CCCN1CCCCCC1
[1]
  Ratio Ki: 7
[2]
  Ki: 2.2 nM
[3]
  Ki: 15.3 nM

## CCCCc1ccc2c(c1)sc(=O)n2CCCCCCN1CCCCCC1
[1]
  Ratio Ki: 0.3
[2]
  Ki: 12 nM
[3]
  Ki: 4.1 nM

## O=c1sc2ccccc2n1CCCCN1CCCCCC1
[1]
  Ratio Ki: 31
[2]
  Ki: 3.2 nM
[3]
  Ki: 101 nM

## CCCc1ccc2c(c1)sc(=O)n2CCCCCN1CCCCCC1
[1]
  Ratio Ki: 0.3
[2]
  Ki: 4.6 nM
[3]
  Ki: 1.6 nM

## CCCCc1ccc2c(c1)sc(=O)n2CCCCN1CCCCCC1
[1]
  Ratio Ki: 2.4
[2]
  Ki: 1.9 nM
[3]
  Ki: 4.4 nM

## CCC(=O)c1ccc2c(c1)sc(=O)n2CCCCCN1CCCCCC1
[1]
  Ratio Ki: 0.7
[2]
  Ki: 12.2 nM
[3]
  Ki: 8.3 nM

## O=c1sc2ccccc2n1CCCN1CCCCCC1
[1]
  Ratio Ki: 43
[2]
  Ki: 4.1 nM
[3]
  Ki: 177 nM

## CCCC(=O)c1ccc2c(c1)sc(=O)n2CCCCN1CCCCCC1
[1]
  Ratio Ki: 4.5
[2]
  Ki: 4.8 nM
[3]
  Ki: 21.6 nM
